Measurements taken from ChEMBL document CHEMBL4316642, “Discovery of 1,4-Naphthoquinones as a New Class of Antiproliferative Agents Targeting GPR55” (ACS Med Chem Lett, 2019).
Calls of active or inactive are those of the source. The rule behind the calls is not given here.

Experiments:
Type in all cases: cell-based
[1] = target: G-protein coupled receptor 55 (Homo sapiens) (UniProt Q9Y2T6); assay: Inverse agonist activity at GPR55 in human T47D cells assessed as reduction in cell viability at 5 uM treated 30 mins after 10 uM GPR55 selective antagonist CID16020046 treatment followed by incubation for 24 hrs by MTT assay
Chain of G-protein coupled receptor 55 (Homo sapiens) (Q9Y2T6 whole entry): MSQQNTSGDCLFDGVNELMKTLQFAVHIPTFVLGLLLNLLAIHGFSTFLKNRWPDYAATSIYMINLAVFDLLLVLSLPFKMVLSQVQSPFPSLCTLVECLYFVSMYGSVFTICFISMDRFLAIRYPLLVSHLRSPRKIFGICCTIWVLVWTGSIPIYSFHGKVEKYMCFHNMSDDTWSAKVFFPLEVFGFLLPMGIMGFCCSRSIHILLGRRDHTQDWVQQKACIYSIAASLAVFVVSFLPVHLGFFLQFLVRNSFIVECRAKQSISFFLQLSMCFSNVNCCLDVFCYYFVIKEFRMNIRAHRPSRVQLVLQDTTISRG

[2] = target: G-protein coupled receptor 55 (Homo sapiens) (UniProt Q9Y2T6); assay: Inverse agonist activity at GPR55 in human MDA-MB-231 cells assessed as reduction in cell viability at 5 uM treated 30 mins after 10 uM GPR55 selective antagonist CID16020046 treatment followed by incubation for 24 hrs by MTT assay
Outline: (§1)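 Cells pretreated with GPR55 antagonist CID16020046 for 30 min before test compound addition; proliferation compared against DMSO-treated cells.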

[3] = target: G-protein coupled receptor 55 (Homo sapiens) (UniProt Q9Y2T6); assay: Inverse agonist activity at GPR55 in human MDA-MB-468 cells assessed as reduction in cell viability at 5 uM treated 30 mins after 10 uM GPR55 selective antagonist CID16020046 treatment followed by incubation for 24 hrs by MTT assay; outline: as §1
[4] = target: G-protein coupled receptor 55 (Homo sapiens) (UniProt Q9Y2T6); assay: Inverse agonist activity at GPR55 in human MDA-MB-468 cells assessed as reduction in cell viability at 5 uM incubated for 24 hrs by MTT assay
[5] = target: G-protein coupled receptor 55 (Homo sapiens) (UniProt Q9Y2T6); assay: Inverse agonist activity at GPR55 in human MCF7 cells assessed as reduction in cell viability at 5 uM incubated for 24 hrs by MTT assay
[6] = target: G-protein coupled receptor 55 (Homo sapiens) (UniProt Q9Y2T6); assay: Inverse agonist activity at GPR55 in human MCF7 cells assessed as reduction in cell viability at 5 uM treated 30 mins after 10 uM GPR55 selective antagonist CID16020046 treatment followed by incubation for 24 hrs by MTT assay; outline: as §1
[7] = Cytotoxicity in human PBMC assessed as cell viability at 100 uM incubated for 24 to 48 hrs hrs by trypan blue dye exclusion assay; conditions: PBMC (peripheral blood mononuclear cells), read-out: Activity
Outline: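 Peripheral blood mononuclear cells exposed at 100 μM for 24 or 48 h; viability scored by trypan blue dye exclusion, reported as percent viable cells.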

MCF-10A = assay: Cytotoxicity in human MCF10A cells assessed as reduction in cell viability incubated for 24 hrs by MTT assay
Outline: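 EC50 from MTT viability after 24 h exposure; values in micromolar, mean of triplicate (n = 3) determinations. MCF10A described as […]; MDA-MB-231 noted as GPR55-overexpressing.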

[8] = target: G-protein coupled receptor 55 (Homo sapiens) (UniProt Q9Y2T6); assay: Inverse agonist activity at GPR55 in human MDA-MB-231 cells assessed as reduction in cell viability at 5 uM incubated for 24 hrs by MTT assay
[9] = target: G-protein coupled receptor 55 (Homo sapiens) (UniProt Q9Y2T6); assay: Inverse agonist activity at GPR55 in human T47D cells assessed as reduction in cell viability at 5 uM incubated for 24 hrs by MTT assay

| Structure (SMILES) | Activity [1] | Activity [2] | Activity [3] | Activity [4] | Activity [5] | Activity [6] | viability at 100 µM [7] [%] | EC50 (MCF-10A) [µM] | Activity [8] | Activity [9] |
| --- | --- | --- | --- | --- | --- | --- | --- | --- | --- | --- |
| O=C1C(Cl)=C(N2CCOCC2)C(=O)c2c(O)ccc(O)c21 | inactive | inactive | inactive | Active | Active | inactive | 70 | 3.7 | Active | inactive |
| O=C1C(Cl)=C(N2CCCCC2)C(=O)c2c(O)ccc(O)c21 |  |  |  |  |  |  | 65 | 2.5 |  |  |
